Laboratory results taken from ChEMBL document CHEMBL1649065, “Solomonsterols A and B from Theonella swinhoei. The first example of C-24 and C-23 sulfated sterols from a marine source endowed with a PXR agonistic activity” (J Med Chem, 2011).
Calls of active or inactive are those of the source. The rule behind the calls is not given here.

Key:
[1] = tested on: RAW264.7; assay: Immunomodulatory activity in mouse RAW264.7 cells assessed as effect on TNFalpha mRNA expression at 10 to 50 uM by RT-PCR analysis; format: functional, cell-based
Procedure, shortened: (§1)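 RAW264.7 macrophages incubated 24 h with 10 and 50 μM plus bacterial LPS; total RNA extracted with TRIZOL, 50 ng template amplified by SYBR Green real-time PCR (0.2 μM each primer, 40 cycles), triplicate reactions; CT normalised to GAPDH, relative expression as 2^-ΔΔCT.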

[2] = tested on: RAW264.7; assay: Immunomodulatory activity in mouse RAW264.7 cells assessed as inhibition of IL1-beta mRNA expression at 50 uM by RT-PCR analysis; format: functional; procedure, shortened: as §1
[3] = tested on: RAW264.7; assay: Cytotoxicity against mouse RAW264.7 cells at 10 to 50 uM; format: cell-based; settings: raw264.7, 50 µM
Procedure, shortened: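 Murine macrophages exposed to 10 and 50 μM in presence of bacterial LPS; at end of experiment viability scored by trypan blue exclusion.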

[4] = target: T1, PXR (nuclear receptor subfamily 1 group I member 2) (Homo sapiens, UniProt O75469); assay: Transactivation of PXR in human HepG2 cells assessed as induction of luciferase activity at 50 uM by luciferase reporter gene assay relative to control; settings: read-out: FC
T1 sequence (O75469 whole entry): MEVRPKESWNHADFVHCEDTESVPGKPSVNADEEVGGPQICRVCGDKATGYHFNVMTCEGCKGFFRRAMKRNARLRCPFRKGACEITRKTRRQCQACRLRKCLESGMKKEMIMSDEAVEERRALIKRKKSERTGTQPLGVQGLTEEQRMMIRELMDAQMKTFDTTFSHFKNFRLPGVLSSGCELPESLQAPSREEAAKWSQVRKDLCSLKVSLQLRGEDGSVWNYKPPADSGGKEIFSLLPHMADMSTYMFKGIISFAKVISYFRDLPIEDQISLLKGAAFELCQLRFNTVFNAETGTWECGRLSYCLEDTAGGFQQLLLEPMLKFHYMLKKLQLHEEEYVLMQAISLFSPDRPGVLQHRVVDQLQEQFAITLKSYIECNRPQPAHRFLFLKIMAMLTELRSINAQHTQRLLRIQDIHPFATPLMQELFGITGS

[5] = target: T2, Nuclear receptor subfamily 1 group I member 2 (Homo sapiens, UniProt O75469); assay: Induction of PXR-mediated MDR1 gene expression in human HepG2 cells at 50 uM by RT-PCR analysis; format: cell-based; settings: hepg2, 50 µM
T2 sequence (O75469 whole entry): T1 sequence (O75469 whole entry)
Procedure, shortened: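 HepG2 hepatocytes treated with compound; mRNA quantified by SYBR Green real-time PCR in triplicate, CT normalised to GAPDH, relative expression computed as 2^-ΔΔCT.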

SMILES | Activity [1] | inhibition at 50 µM [2] | Activity [3] | fold induction at 50 µM [4] | Activity [5]
C[C@H](CCCOS(=O)(=O)[O-])[C@H]1CC[C@H]2[C@@H]3CC[C@H]4C[C@H](OS(=O)(=O)[O-])[C@@H](OS(=O)(=O)[O-])C[C@]4(C)[C@H]3CC[C@]12C.[Na+].[Na+].[Na+] [SOLOMONSTEROL A] | inactive | 50% | Non-toxic | 4 | Active
C[C@H](CCOS(=O)(=O)[O-])[C@H]1CC[C@H]2[C@@H]3CC[C@H]4C[C@H](OS(=O)(=O)[O-])[C@@H](OS(=O)(=O)[O-])C[C@]4(C)[C@H]3CC[C@]12C.[Na+].[Na+].[Na+] [SOLOMONSTEROL B] | inactive | 50% | Non-toxic | 4 | Active
